The results in this text go back to ChEMBL document CHEMBL3232910, “Synthesis and evaluation of several oleanolic acid glycoconjugates as protein tyrosine phosphatase 1B inhibitors” (Eur J Med Chem, 2014).

Experiment [1] addresses T1, Tyrosine-protein phosphatase non-receptor type 2 (Homo sapiens, UniProt P17706).
T1 sequence (P17706 whole entry): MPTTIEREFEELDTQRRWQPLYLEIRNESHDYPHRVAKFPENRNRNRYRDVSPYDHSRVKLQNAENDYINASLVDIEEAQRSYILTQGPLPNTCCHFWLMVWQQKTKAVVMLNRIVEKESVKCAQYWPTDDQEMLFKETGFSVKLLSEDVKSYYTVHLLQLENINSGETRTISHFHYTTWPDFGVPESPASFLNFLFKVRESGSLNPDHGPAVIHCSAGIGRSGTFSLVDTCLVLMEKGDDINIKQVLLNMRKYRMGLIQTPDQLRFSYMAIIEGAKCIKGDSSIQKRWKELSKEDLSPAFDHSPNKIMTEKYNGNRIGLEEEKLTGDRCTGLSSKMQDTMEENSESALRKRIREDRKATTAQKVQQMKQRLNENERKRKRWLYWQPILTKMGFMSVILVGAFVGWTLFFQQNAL
Put plainly: Inhibition of TCPTP (unknown origin) using p-nitrophenyl phosphate as substrate assessed as inhibition of release of p-nitrophenol preincubated for 10 mins measured before substrate addition after 30 mins by spectrophotometry. The method, boiled down:
(§1)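 Enzyme diluted in 25 mM HEPES, 50 mM NaCl, 2.5 mM EDTA, 0.1% BSA, pH 7.2. Inhibitor in DMSO was preincubated with enzyme in 50 mM HEPES, 2.5 mM EDTA, pH 7.0 at 37 C for 10 min. pNPP was then added, 30 min at 37 C, stopped with 2 M Na2CO3, A405 read.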

Experiment [2] deals with T2, Tyrosine-protein phosphatase non-receptor type 1 (Homo sapiens) (UniProt P18031).
T2 sequence (whole entry): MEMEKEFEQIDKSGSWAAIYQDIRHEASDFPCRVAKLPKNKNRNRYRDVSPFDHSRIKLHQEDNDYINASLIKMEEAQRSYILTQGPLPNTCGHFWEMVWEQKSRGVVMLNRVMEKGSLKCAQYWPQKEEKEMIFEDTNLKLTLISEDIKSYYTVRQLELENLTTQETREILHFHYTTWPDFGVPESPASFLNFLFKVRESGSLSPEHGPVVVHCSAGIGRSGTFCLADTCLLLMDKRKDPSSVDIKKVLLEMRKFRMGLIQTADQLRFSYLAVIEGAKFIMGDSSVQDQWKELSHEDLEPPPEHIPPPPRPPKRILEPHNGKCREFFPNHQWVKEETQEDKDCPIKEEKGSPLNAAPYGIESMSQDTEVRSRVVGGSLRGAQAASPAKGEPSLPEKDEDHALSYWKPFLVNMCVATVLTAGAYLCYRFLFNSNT
Kind of experiment: Inhibition of recombinant PTP1B (unknown origin) using p-nitrophenyl phosphate as substrate assessed as inhibition of release of p-nitrophenol preincubated for 10 mins measured before substrate addition at 10 ug/ml after 30 mins by spectrophotometry.

Experiment [3] deals with T3, Tyrosine-protein phosphatase non-receptor type 1 (Homo sapiens, UniProt P18031).
T3 sequence (P18031 whole entry): T2 sequence (whole entry)
Kind of experiment: Inhibition of recombinant PTP1B (unknown origin) using p-nitrophenyl phosphate as substrate assessed as inhibition of release of p-nitrophenol preincubated for 10 mins measured before substrate addition after 30 mins by spectrophotometry. The method in brief:
as §1

The species named for experiment [4] is Homo sapiens. Put plainly: Selectivity ratio of IC50 for TCPTP (unknown origin) to IC50 for recombinant PTP1B (unknown origin). The method in brief:
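Ratio of TCPTP IC50 to PTP1B IC50. Both come from the same pNPP hydrolysis assay: 10 min preincubation at 37 C in 50 mM HEPES, 2.5 mM EDTA, pH 7.0, 30 min reaction, Na2CO3 quench, A405. IC50 from 4-parameter logistic fits.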

Each structure is given as a SMILES string.

For orientation: IC50 means the midpoint of a concentration-inhibition curve. The term inhibition denotes the percentage by which the read-out fell short of the control. Regarding `CC1(C)CC[C@]2(C(=O)O[C@@H]3O[C@H](CNC(=O)c4ccccc4C(=O)O)[C@@H](O)[C@H](O)[C@H]3O)CC[C@]3(C)C(=CC[C@@H]4[C@@]5(C)CC[C@H](O[C@@H]6OC[C@@H](O)[C@H](O)[C@H]6O)C(C)(C)[C@@H]5CC[C@]43C)[C@@H]2C1`, the IC50 in experiment [1] came to 15.5 µM; in experiment [3] it was 16.6 µM. Further, the inhibition in experiment [2] is > 54.7%. Further, the Ratio IC50 in experiment [4] was determined as 0.9.
For `CC1(C)CC[C@]2(C(=O)O[C@@H]3O[C@H](CNC(=O)c4ccccc4C(=O)O)[C@@H](O)[C@H](O)[C@H]3O)CC[C@]3(C)C(=CC[C@@H]4[C@@]5(C)CC[C@H](O)C(C)(C)[C@@H]5CC[C@]43C)[C@@H]2C1` the same measures were 24.4 µM, 20.4 µM, 54.7% and 1.2.
On to `CC1(C)CC[C@]2(C(=O)O[C@@H]3O[C@H](CNC(=O)c4ccccc4C(=O)O)[C@@H](O)[C@H](O)[C@H]3O)CC[C@]3(C)C(=CC[C@@H]4[C@@]5(C)CC[C@H](O[C@@H]6O[C@H](CO)[C@@H](O[C@@H]7O[C@H](CO)[C@@H](O)[C@H](O)[C@H]7O)[C@H](O)[C@H]6O)C(C)(C)[C@@H]5CC[C@]43C)[C@@H]2C1`, for which the IC50 in experiment [1] was 2.16 µM; in experiment [3], 0.78 µM. In addition, the inhibition in experiment [2] was > 54.7%. Besides, the Ratio IC50 in experiment [4] amounted to 2.8.
As to `C[C@@H]1O[C@@H](O[C@H]2CC[C@]3(C)[C@H]4CC=C5[C@@H]6CC(C)(C)CC[C@]6(C(=O)O[C@@H]6O[C@H](CNC(=O)c7ccccc7C(=O)O)[C@@H](O)[C@H](O)[C@H]6O)CC[C@@]5(C)[C@]4(C)CC[C@H]3C2(C)C)[C@@H](O)[C@H](O)[C@@H]1O`, the values for the IC50 in experiment [1] and in experiment [3] were 8.73 µM and 10.4 µM, respectively. Moreover, the inhibition in experiment [2] is > 54.7%. Also, the Ratio IC50 in experiment [4] is 0.8.
On to `C[C@@H]1O[C@@H](O[C@H]2CC[C@]3(C)[C@H]4CC=C5[C@@H]6CC(C)(C)CC[C@]6(C(=O)O[C@@H]6O[C@H](CNC(=O)c7ccccc7C(=O)O)[C@@H](O)[C@H](O)[C@H]6O)CC[C@@]5(C)[C@]4(C)CC[C@H]3C2(C)C)[C@H](O)[C@H](O)[C@H]1O`, for which the inhibition in experiment [2] was > 54.7%. In addition, the half-maximal inhibitory concentration (IC50) in experiment [3] is 26.5 µM.
Turning to `CC1(C)CC[C@]2(C(=O)O[C@@H]3O[C@H](CNC(=O)c4ccccc4C(=O)O)[C@@H](O)[C@H](O)[C@H]3O)CC[C@]3(C)C(=CC[C@@H]4[C@@]5(C)CC[C@H](O[C@@H]6OC[C@H](O)[C@H](O)[C@H]6O)C(C)(C)[C@@H]5CC[C@]43C)[C@@H]2C1`, the IC50 in experiment [1] was determined as 12.4 µM; in experiment [3], 5.67 µM. For the same compound, in experiment [2], the inhibition was > 54.7%. Further, the Ratio IC50 in experiment [4] was determined as 2.2.
`CC1(C)CC[C@]2(C(=O)O[C@@H]3O[C@H](CNC(=O)c4ccccc4C(=O)O)[C@@H](O)[C@H](O)[C@H]3O)CC[C@]3(C)C(=CC[C@@H]4[C@@]5(C)CC[C@H](O[C@@H]6O[C@H](CO[C@@H]7O[C@H](CO)[C@@H](O)[C@H](O)[C@H]7O)[C@@H](O)[C@H](O)[C@H]6O)C(C)(C)[C@@H]5CC[C@]43C)[C@@H]2C1`: the IC50 was 2.98 µM in experiment [1] and 3.12 µM in experiment [3]. For the same compound, in experiment [2], the inhibition is > 54.7%. For the same compound, the Ratio IC50 in experiment [4] was determined as 1.
With `CC1(C)CC[C@]2(C(=O)O[C@@H]3O[C@H](CNC(=O)c4ccccc4C(=O)O)[C@@H](O)[C@H](O)[C@H]3O)CC[C@]3(C)C(=CC[C@@H]4[C@@]5(C)CC[C@H](O[C@@H]6O[C@H](CO)[C@H](O)[C@H](O)[C@H]6O)C(C)(C)[C@@H]5CC[C@]43C)[C@@H]2C1`, the IC50 came to 14.6 µM in experiment [1] and 6.53 µM in experiment [3]. For the same compound, the inhibition in experiment [2] was > 54.7%. The Ratio IC50 in experiment [4] came out at 2.2.
As for `CC1(C)CC[C@]2(C(=O)O[C@@H]3O[C@H](CNC(=O)c4ccccc4C(=O)O)[C@@H](O)[C@H](O)[C@H]3O)CC[C@]3(C)C(=CC[C@@H]4[C@@]5(C)CC[C@H](O[C@H]6O[C@H](CO)[C@@H](O)[C@H](O)[C@@H]6O)C(C)(C)[C@@H]5CC[C@]43C)[C@@H]2C1`, the inhibition in experiment [2] was > 54.7%. Moreover, the IC50 in experiment [3] is 15.9 µM.
On to `CC1(C)CC[C@]2(C(=O)O[C@@H]3O[C@H](CNC(=O)c4ccccc4C(=O)O)[C@@H](O)[C@H](O)[C@H]3O)CC[C@]3(C)C(=CC[C@@H]4[C@@]5(C)CC[C@H](O[C@@H]6O[C@H](CO)[C@@H](O)[C@H](O)[C@H]6O)C(C)(C)[C@@H]5CC[C@]43C)[C@@H]2C1`, for which the IC50 in experiment [1] amounted to 30.5 µM; in experiment [3], 17.2 µM. Also, the inhibition in experiment [2] was > 54.7%. Further, the Ratio IC50 in experiment [4] came out at 1.8.
As for `CC1(C)CC[C@]2(C(=O)O[C@@H]3O[C@H](CNC(=O)c4ccccc4C(=O)O)[C@@H](O)[C@H](O)[C@H]3O)CC[C@]3(C)C(=CC[C@@H]4[C@@]5(C)CC[C@H](O[C@@H]6O[C@H](CO)[C@@H](O[C@@H]7O[C@H](CO)[C@H](O)[C@H](O)[C@H]7O)[C@H](O)[C@H]6O)C(C)(C)[C@@H]5CC[C@]43C)[C@@H]2C1`, the figures for the IC50 in experiment [1] and in experiment [3] were 4.11 µM and 1.03 µM, respectively. Also, in experiment [2], the inhibition was > 54.7%. The Ratio IC50 in experiment [4] amounted to 4.
